Article PMC4495880 (Biochemical pharmacology, 2010)
Like-named read-outs stand apart in the source and are kept apart here.

Tests used:
[1] = Protease inhibitors blocking BNP inactivation by human kidney membranes; assay type: biochemical; conditions: for effect on BNP inactivation: human membranes, data not shown; for effect of inhibitor on inactivation of rat BNP1-32 by human kidney membranes: 45 min, N = 8
[2] = Proteolysis bioassay: inactivation of BNP by human kidney membranes; assay type: in vitro ADME; conditions: 40 μg human kidney membranes, 45 min, 37°C; cGMP bioassay; mean, N = 8
Method in brief: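 Rat BNP_1-32 incubated 45 min at 37°C with 40 μg crude human kidney membranes (diluted to 2 mg/ml in 50 mM Tris-HCl pH 7.5, 20% glycerol, 50 mM NaF). Stopped with 0.5 N perchloric acid, boiled 10 min, neutralised. Residual activity was read as cGMP (RIA) in serum-starved HEK293 cells expressing rat (1 min) or human (3 min) GC-A, with 1 mM IBMX. Remaining peptide was fitted to an untreated-peptide standard curve and expressed as % of peptide-only. Mean ± SEM, N = 8.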

[3] = cited from earlier work
[4] = Proteolysis bioassay: inactivation of BNP by rat kidney membranes; assay type: in vitro ADME; conditions: 40 μg rat kidney membranes, 45 min, 37°C; cGMP bioassay; mean, N = 4
Method in brief: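 Human BNP_1-32 exposed to 40 μg crude rat kidney membranes (Tris-HCl pH 7.5/glycerol/NaF buffer, 2 mg/ml) for 45 min at 37°C. Perchloric acid stop, 10 min boil, NaOH neutralisation. Aliquot in DMEM, 25 mM HEPES pH 7.4, 1 mM IBMX applied to HEK293 cells stably expressing GC-A (rat receptor 1 min, human 3 min). cGMP by radioimmunoassay; peptide left derived from standard curve, % of starting peptide-only value. Mean ± SEM, N = 4.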

[5] = tested on: recombinant human meprin A and NEP; assay type: in vitro ADME
[6] = Protease inhibitors blocking BNP inactivation by rat kidney membranes; assay type: biochemical; conditions: 40 μg rat kidney membranes, 45 min; cGMP bioassay; N = 8
[7] = 40 μg human kidney membranes, 37°C, cGMP bioassay

## aprotinin
[1]
  effect on BNP inactivation: neither had an effect

## O=S(=O)(F)Cc1ccccc1 [PMSF]
[1]
  effect on BNP inactivation: neither had an effect

## Rat B-type natriuretic peptide 1–32 (SQDSAFRIQERLRNSKMAHSSSCFGQKIDRIG; Brain natriuretic peptide 45; UniProt P13205 77-108, looked up, fragment) [rat BNP1-32]
[2]
  bioactivity lost: More than 75%

## CC(C)C[C@H](NP(=O)(O)O[C@@H]1O[C@@H](C)[C@H](O)[C@@H](O)[C@H]1O)C(=O)N[C@@H](Cc1c[nH]c2ccccc12)C(=O)O [phosphoramidon]
[1]; [7]
  effect of inhibitor on inactivation of rat BNP1-32 by human kidney membranes: blocked a portion of the activity loss

## Atrial natriuretic peptide [ANP]
[3]
  half-life: ~ 2 min

## human B-type natriuretic peptide [human BNP1-32]
[4]
  initial bioactivity lost: 48%
[5]
  additional loss of activity on longer incubation with purified enzymes: did not result in any additional loss
  additional loss of activity on sequential addition of the enzymes: did not result in any additional loss
[3]
  half-life: ~ 20 min

## CC(=O)N[C@@H](CC(C)C)C(=O)N[C@@H](CC(C)C)C(=O)N[C@H](C=O)CCCNC(=N)N [leupeptin]
[1]; 40 μg human kidney membranes, 20 min, 37°C, cGMP bioassay
  effect of inhibitor on inactivation of human BNP1-32 by human kidney membranes: completely blocked activity losses
[1]; [7]
  effect of inhibitor on inactivation of rat BNP1-32 by human kidney membranes: blocked a portion of the activity loss
[6]
  effect of inhibitor on inactivation of rat BNP1-32 by rat kidney membranes: had no effect

## CNP: natriuretic peptide, best substrate for NEP
[3]; in vivo
  half-life: ~ 2 min
